Measurements as given in ChEMBL document CHEMBL4339192, “De Novo Designed Amphipathic α-Helical Antimicrobial Peptides Incorporating Dab and Dap Residues on the Polar Face To Treat the Gram-Negative Pathogen, Acinetobacter baumannii” (J Med Chem, 2019).
Values after ≈ are worked out from the molar mass of the structure shown. Where a SMILES comes first, the peptide text is derived from it. [ ]: non-standard residue; d: D form. Dab = NCC[C@H](N)C(=O)O

How the values were obtained:
Acinetobacter baumannii [1] = experiment: Antibacterial activity against Acinetobacter baumannii isolate 963659 measured after 24 hrs by microtiter dilution method; format: functional; conditions: isolate 963659, 24 h
Outline: (§1)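 Broth microdilution in Mueller-Hinton (MH) medium. […] Plates were incubated 24 h at 37 °C. MIC was the lowest peptide concentration that inhibited growth, based on three sets of replicates.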

Acinetobacter baumannii [2] = experiment: Antibacterial activity against polymyxin B/colistin-resistant Acinetobacter baumannii M89949 measured after 24 hrs by microtiter dilution method; format: functional; conditions: M89949, 24 h; outline: as §1
Acinetobacter baumannii [3] = experiment: Antibacterial activity against polymyxin B/colistin-resistant Acinetobacter baumannii M89955 measured after 24 hrs by microtiter dilution method; format: functional; conditions: M89955, 24 h; outline: as §1
Acinetobacter baumannii [4] = experiment: Antibacterial activity against Acinetobacter baumannii isolate 1035794 measured after 24 hrs by microtiter dilution method; format: functional; conditions: isolate 1035794, 24 h; outline: as §1
Acinetobacter baumannii [5] = experiment: Antibacterial activity against Acinetobacter baumannii isolate 1017395 measured after 24 hrs by microtiter dilution method; format: functional; conditions: isolate 1017395, 24 h; outline: as §1
Acinetobacter baumannii [6] = experiment: Antibacterial activity against polymyxin B/colistin-resistant Acinetobacter baumannii M89953 measured after 24 hrs by microtiter dilution method; format: functional; conditions: M89953, 24 h; outline: as §1
[7] = Therapeutic index, ratio of HC50 for human RBC to MIC for polymyxin B/colistin-resistant Acinetobacter baumannii M89953; format: toxicity; conditions: human red blood cells, read-out: TI
Outline: (§2)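 T.I. = HC50/MIC. For HC50, peptide (quantified by amino acid analysis) was two-fold serially diluted over 12 concentrations up to 1000 μg/mL. It was incubated with 1% fresh human erythrocytes in PBS, pH 7.4, for 18 h at 37 °C. After 800g centrifugation, hemoglobin was read at 570 nm against water (100%) and no-peptide (0%) controls. HC50 came from a lysis-versus-concentration plot, average of 3 replicates.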

[8] = Hemolytic activity against human RBC measured after 18 hrs by spectrophotometric method; format: ADME, cell-based, Erythrocyte; conditions: human red blood cells (erythrocytes)
Outline: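 Peptide (amount by amino acid analysis), two-fold serial dilutions at 12 concentrations up to 1000 μg/mL, with 1% human erythrocytes in PBS pH 7.4, 37 °C, 18 h. Unlysed cells removed by centrifugation (800g); hemoglobin read at 570 nm. Water-lysed cells = 100%, no-peptide cells = 0%. HC50 from plot of % lysis vs concentration (μM), average of 3 replicates.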

[9] = Therapeutic index, ratio of HC50 for human RBC to MIC for polymyxin B/colistin-resistant Acinetobacter baumannii M89949; format: toxicity; conditions: human red blood cells, read-out: TI; outline: as §2
[10] = Therapeutic index, ratio of HC50 for human RBC to MIC for polymyxin B/colistin-resistant Acinetobacter baumannii M89941; format: toxicity; conditions: human red blood cells, read-out: TI; outline: as §2
Acinetobacter baumannii [11] = experiment: Antibacterial activity against Acinetobacter baumannii isolate 1010282 measured after 24 hrs by microtiter dilution method; format: functional; conditions: isolate 1010282, 24 h; outline: as §1
Acinetobacter baumannii [12] = experiment: Antibacterial activity against Acinetobacter baumannii isolate 964304 measured after 24 hrs by microtiter dilution method; format: functional; conditions: isolate 964304, 24 h; outline: as §1
Acinetobacter baumannii [13] = experiment: Antibacterial activity against Acinetobacter baumannii isolate 968886 measured after 24 hrs by microtiter dilution method; format: functional; conditions: isolate 968886, 24 h; outline: as §1
Acinetobacter baumannii [14] = experiment: Antibacterial activity against Acinetobacter baumannii isolate 1018887 measured after 24 hrs by microtiter dilution method; format: functional; conditions: isolate 1018887, 24 h; outline: as §1
[15] = Therapeutic index, ratio of HC50 for human RBC to MIC for polymyxin B/colistin-resistant Acinetobacter baumannii M89952; format: toxicity; conditions: human red blood cells, read-out: TI; outline: as §2
[16] = Therapeutic index, ratio of HC50 for human RBC to MIC for polymyxin B/colistin-resistant Acinetobacter baumannii M89955; format: toxicity; conditions: human red blood cells, read-out: TI; outline: as §2
[17] = Therapeutic index, ratio of HC50 for human RBC to MIC for polymyxin B/colistin-resistant Acinetobacter baumannii M89951; format: toxicity; conditions: human red blood cells, read-out: TI; outline: as §2
Acinetobacter baumannii [18] = experiment: Antibacterial activity against Acinetobacter baumannii 649 measured after 24 hrs in presence of 25% human serum by microtiter dilution method; format: functional; conditions: Acinetobacter baumannii, 649, 24 h
Outline: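 Blood strain 649 was tested by MH broth microdilution with and without 25% (v/v) human serum added to the medium. The test used a final inoculum of 5 × 10^5 cfu/mL and incubation at 37 °C. The ratio is the MIC in serum over the MIC in MH alone.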

[19] = Therapeutic index, ratio of HC50 for human RBC to MIC for polymyxin B/colistin-resistant Acinetobacter baumannii M89963; format: toxicity; conditions: human red blood cells, read-out: TI; outline: as §2
Acinetobacter baumannii [20] = experiment: Antibacterial activity against polymyxin B/colistin-resistant Acinetobacter baumannii M89952 measured after 24 hrs by microtiter dilution method; format: functional; conditions: M89952, 24 h; outline: as §1
Acinetobacter baumannii [21] = experiment: Antibacterial activity against Acinetobacter baumannii isolate 1007660 measured after 24 hrs by microtiter dilution method; format: functional; conditions: isolate 1007660, 24 h; outline: as §1
Acinetobacter baumannii [22] = experiment: Antibacterial activity against polymyxin B/colistin-resistant Acinetobacter baumannii M89963 measured after 24 hrs by microtiter dilution method; format: functional; conditions: M89963, 24 h; outline: as §1
Acinetobacter baumannii [23] = experiment: Antibacterial activity against Acinetobacter baumannii isolate 1035166 measured after 24 hrs by microtiter dilution method; format: functional; conditions: isolate 1035166, 24 h; outline: as §1
Acinetobacter baumannii [24] = experiment: Antibacterial activity against Acinetobacter baumannii isolate 963618 measured after 24 hrs by microtiter dilution method; format: functional; conditions: isolate 963618, 24 h; outline: as §1
Acinetobacter baumannii [25] = experiment: Antibacterial activity against Acinetobacter baumannii 649 measured after 24 hrs by microtiter dilution method; format: functional; conditions: Acinetobacter baumannii, 649, 24 h; outline: as §1
Acinetobacter baumannii [26] = experiment: Antibacterial activity against Acinetobacter baumannii isolate 1021371 measured after 24 hrs by microtiter dilution method; format: functional; conditions: isolate 1021371, 24 h; outline: as §1
Acinetobacter baumannii [27] = experiment: Antibacterial activity against Acinetobacter baumannii isolate 952654 measured after 24 hrs by microtiter dilution method; format: functional; conditions: isolate 952654, 24 h; outline: as §1
Acinetobacter baumannii [28] = experiment: Antibacterial activity against Acinetobacter baumannii isolate 1010245 measured after 24 hrs by microtiter dilution method; format: functional; conditions: isolate 1010245, 24 h; outline: as §1
Acinetobacter baumannii [29] = experiment: Antibacterial activity against Acinetobacter baumannii isolate 961997 measured after 24 hrs by microtiter dilution method; format: functional; conditions: isolate 961997, 24 h; outline: as §1
Acinetobacter baumannii [30] = experiment: Antibacterial activity against Acinetobacter baumannii isolate 1002956 measured after 24 hrs by microtiter dilution method; format: functional; conditions: isolate 1002956, 24 h; outline: as §1
Acinetobacter baumannii [31] = experiment: Antibacterial activity against Acinetobacter baumannii isolate 977751 measured after 24 hrs by microtiter dilution method; format: functional; conditions: isolate 977751, 24 h; outline: as §1
Acinetobacter baumannii [32] = experiment: Antibacterial activity against Acinetobacter baumannii isolate 9383370 measured after 24 hrs by microtiter dilution method; format: functional; conditions: isolate 9383370, 24 h; outline: as §1
Acinetobacter baumannii [33] = experiment: Antibacterial activity against Acinetobacter baumannii isolate 965463 measured after 24 hrs by microtiter dilution method; format: functional; conditions: isolate 965463, 24 h; outline: as §1
Acinetobacter baumannii [34] = experiment: Antibacterial activity against Acinetobacter baumannii isolate 1001611 measured after 24 hrs by microtiter dilution method; format: functional; conditions: isolate 1001611, 24 h; outline: as §1
Acinetobacter baumannii [35] = experiment: Antibacterial activity against polymyxin B/colistin-resistant Acinetobacter baumannii M89951 measured after 24 hrs by microtiter dilution method; format: functional; conditions: M89951, 24 h; outline: as §1
Acinetobacter baumannii [36] = experiment: Antibacterial activity against Acinetobacter baumannii isolate 981650 measured after 24 hrs by microtiter dilution method; format: functional; conditions: isolate 981650, 24 h; outline: as §1
Acinetobacter baumannii [37] = experiment: Antibacterial activity against polymyxin B/colistin-resistant Acinetobacter baumannii M89941 measured after 24 hrs by microtiter dilution method; format: functional; conditions: M89941, 24 h; outline: as §1

## CC(=O)N[C@H](CCCCN)C(=O)N[C@H](CC(C)C)C(=O)N[C@@H](CCN)C(=O)N[C@H](CO)C(=O)N[C@H](CC(C)C)C(=O)N[C@H](CC(C)C)C(=O)N[C@@H](CCN)C(=O)N[C@@H](C(=O)N[C@H](CC(C)C)C(=O)N[C@H](CO)C(=O)N[C@@H](CCN)C(=O)N[C@H](C)C(=O)N[C@H](CCCCN)C(=O)N[C@H](C)C(=O)N[C@H](C)C(=O)N[C@H](CCCCN)C(=O)N[C@H](CC(C)C)C(=O)N[C@@H](CCN)C(=O)N[C@@H](C(=O)N[C@H](CC(C)C)C(=O)N[C@H](CC(C)C)C(=O)N[C@@H](CCN)C(=O)N[C@H](C)C(=O)N[C@H](CC(C)C)C(=O)N[C@H](CO)C(=O)N[C@H](CO)C(N)=O)[C@H](C)O)[C@H](C)O (Ac-[dK][dL][Dab][dS][dL][dL][Dab][dT][dL][dS][Dab][dA][dK][dA][dA][dK][dL][Dab][dT][dL][dL][Dab][dA][dL][dS][dS]-NH2)
Acinetobacter baumannii [1]
  MIC: 0.7 µM (≈ 1.88 µg/mL)
Acinetobacter baumannii [2]
  MIC: 0.7 µM (≈ 1.88 µg/mL)
Acinetobacter baumannii [3]
  MIC: 0.7 µM (≈ 1.88 µg/mL)
Acinetobacter baumannii [4]
  MIC: 0.7 µM (≈ 1.88 µg/mL)
Acinetobacter baumannii [5]
  MIC: 0.7 µM (≈ 1.88 µg/mL)
Acinetobacter baumannii [6]
  MIC: 1.4 µM (≈ 3.76 µg/mL)
[7]
  selectivity ratio: > 1010
[8]
  HC50 at 18 h: > 708 µM
[9]
  selectivity ratio: > 1010
[10]
  selectivity ratio: > 1010
Acinetobacter baumannii [11]
  MIC: 0.7 µM (≈ 1.88 µg/mL)
Acinetobacter baumannii [12]
  MIC: 0.7 µM (≈ 1.88 µg/mL)
Acinetobacter baumannii [13]
  MIC: 0.7 µM (≈ 1.88 µg/mL)
Acinetobacter baumannii [14]
  MIC: 0.7 µM (≈ 1.88 µg/mL)
[15]
  selectivity ratio: > 1010
[16]
  selectivity ratio: > 1010
[17]
  selectivity ratio: > 1010
Acinetobacter baumannii [18]
  MIC: 0.7 µM
[19]
  selectivity ratio: > 1010
Acinetobacter baumannii [20]
  MIC: 0.7 µM (≈ 1.88 µg/mL)
Acinetobacter baumannii [21]
  MIC: 0.4 µM (≈ 1.07 µg/mL)
Acinetobacter baumannii [22]
  MIC: 0.7 µM (≈ 1.88 µg/mL)
Acinetobacter baumannii [23]
  MIC: 0.7 µM (≈ 1.88 µg/mL)
Acinetobacter baumannii [24]
  MIC: 0.4 µM (≈ 1.07 µg/mL)
Acinetobacter baumannii [25]
  MIC: 0.4 µM (≈ 1.07 µg/mL)
Acinetobacter baumannii [26]
  MIC: 0.4 µM (≈ 1.07 µg/mL)
Acinetobacter baumannii [27]
  MIC: 0.4 µM (≈ 1.07 µg/mL)
Acinetobacter baumannii [28]
  MIC: 0.4 µM (≈ 1.07 µg/mL)
Acinetobacter baumannii [29]
  MIC: 1.5 µM (≈ 4.03 µg/mL)
Acinetobacter baumannii [30]
  MIC: 0.4 µM (≈ 1.07 µg/mL)
Acinetobacter baumannii [31]
  MIC: 0.7 µM (≈ 1.88 µg/mL)
Acinetobacter baumannii [32]
  MIC: 0.7 µM (≈ 1.88 µg/mL)
Acinetobacter baumannii [33]
  MIC: 0.7 µM (≈ 1.88 µg/mL)
Acinetobacter baumannii [34]
  MIC: 0.4 µM (≈ 1.07 µg/mL)
Acinetobacter baumannii [35]
  MIC: 0.7 µM (≈ 1.88 µg/mL)
Acinetobacter baumannii [36]
  MIC: 0.4 µM (≈ 1.07 µg/mL)
Acinetobacter baumannii [37]
  MIC: 0.4 µM (≈ 1.07 µg/mL)
